Active and inactive are the calls of the source. No cut-off for these calls is given here.
Assays:
[1] = tested on: MDA-MB-231; test: Antiproliferative activity against human MDA-MB-231 cells assessed as reduction in cell viability at 10 uM after 4 days by [3H]-thymidine incorporation assay relative to control; format: functional
Method in brief: (§1)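 MDA-MB-231 and HCT116 cells (ATCC) seeded at 3000 cells/well on tissue-culture-treated plates as monolayers and incubated 3 days. Compound then added for four days. 3H-thymidine pulse of 0.04 µCi/well for 5 h before harvest. Proliferation read as 3H-thymidine incorporation into S-phase DNA. Mean % of untreated cells is reported; IC50 is the concentration giving 50% inhibition.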

[2] = tested on: HCT-116; test: Antiproliferative activity against human HCT116 cells assessed as reduction in cell viability at 10 uM after 4 days by [3H]-thymidine incorporation assay relative to control; format: functional; method in brief: as §1
[3] = tested on: MDA-MB-231; test: Antiproliferative activity against human MDA-MB-231 cells assessed as reduction in cell viability after 4 days by [3H]-thymidine incorporation assay; format: functional, cell-based; method in brief: as §1
[4] = Stability of carbenium ionic form, pKR+ of the compound by spectrophotometric analysis; format: physicochemical
Method in brief: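 Calibration of molar absorbance at the 330 nm peak, made with the compound in 0.1 M acetic acid, where the alcohol is completely ionised. pKR+ derived from the absorbance relationship in eqn (1).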

[5] = tested on: MDA-MB-231; test: Induction of DNA double strand breaks in human MDA-MB-231 cells assessed as gammaH2AX phosphorylation at 1 uM incubated for 16 hrs by flow cytometry (reference value: 6.1 +/-0.7%); format: functional
[6] = tested on: MDA-MB-231; test: Induction of DNA double strand breaks in human MDA-MB-231 cells assessed as gammaH2AX phosphorylation at 10 uM incubated for 16 hrs by flow cytometry (reference value: 6.1 +/-0.7%); format: functional
[7] = tested on: HCT-116; test: Antiproliferative activity against human HCT116 cells assessed as reduction in cell viability after 4 days by [3H]-thymidine incorporation assay; format: functional, cell-based; method in brief: as §1
[8] = tested on: MDA-MB-231; test: Induction of DNA double strand breaks in human MDA-MB-231 cells assessed as gammaH2AX phosphorylation at 5 uM incubated for 16 hrs by flow cytometry (reference value: 6.1 +/-0.7%); format: functional
[9] = tested on: HCT-116; test: Antiproliferative activity against human HCT116 cells cultured as 3D-spheroids assessed as reduction in cell viability after 4 days by [3H]-thymidine incorporation assay; format: functional, cell-based
Method in brief: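 HCT116 spheroids: 4000 cells/well seeded in ultra-low attachment plates, then centrifuged at 1000 × g for 10 min to start spheroid formation. After 3 days, compounds added for four days. 3H-thymidine (0.08 µCi/well) added 16 h before harvest. Inhibition read as thymidine incorporation relative to untreated cells. IC50 is the concentration giving 50% inhibition.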

[10] = tested on: Calf thymus DNA; test: Binding affinity to calf thymus DNA assessed as binding constant by emission titration analysis; format: nucleic-acid assay; details: Bos taurus
[11] = Dissociation constant, pKa of the compound; format: physicochemical
[12] = tested on: MDA-MB-231; test: Cell cycle arrest in human MDA-MB-231 cells assessed as accumulation at S-phase at 1 uM incubated for 16 hrs by flow cytometry; format: functional, cell-based
Method in brief: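 Cells seeded at 106 per well in 6-well plates, exposed to compound for 16 h, harvested, washed, blocked in 1% FCS/PBS. Stained with anti-γH2AX (phospho-Ser139, 1:500, 2 h, room temperature), then Alexa 488 anti-mouse Fab (1:400, 1 h, room temperature, dark). Counterstained with RNase (1 µg/mL) plus propidium iodide (10 µg/mL) for 30 min. Cell-cycle profiles read by flow cytometry.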

[13] = tested on: HCT-116; test: Antiproliferative activity against human HCT116 cells assessed as cell viability at 10 uM after 4 days by [3H]-thymidine incorporation assay relative to control; format: functional; details: read-out: Activity; method in brief: as §1
[14] = tested on: MDA-MB-231; test: Cell cycle arrest in human MDA-MB-231 cells assessed as accumulation at S-phase at 1 to 10 uM incubated for 16 hrs by flow cytometry; format: functional, cell-based
[15] = tested on: Calf thymus DNA; test: Binding affinity to calf thymus DNA assessed as binding constant at 1 uM incubated for 24 hrs by competitive dialysis technique; format: nucleic-acid assay; details: Bos taurus
[16] = tested on: dsDNA; test: Binding affinity to 12-mer duplex oligonucleotide (unknown origin) assessed as melting temperature at 5 uM in sodium phosphate buffer at pH 7 by UV-VIS spectrophotometry (reference value: 52.8 degC); format: nucleic-acid assay
[17] = tested on: MDA-MB-231; test: Cell cycle arrest in human MDA-MB-231 cells assessed as accumulation at G1 phase at 1 to 10 uM incubated for 16 hrs by flow cytometry; format: functional, cell-based
[18] = tested on: Calf thymus DNA; test: Binding affinity to calf thymus DNA assessed as binding constant at 25 uM in sodium phosphate buffer solution at pH 7 by UV-Visible spectrophotometry; format: nucleic-acid assay; details: Bos taurus
[19] = tested on: MDA-MB-231; test: Antiproliferative activity against human MDA-MB-231 cells assessed as cell viability at 10 uM after 4 days by [3H]-thymidine incorporation assay relative to control; format: functional; details: read-out: Activity; method in brief: as §1
[20] = tested on: MDA-MB-231; test: Cell cycle arrest in human MDA-MB-231 cells assessed as accumulation at G2 phase at 1 to 10 uM incubated for 16 hrs by flow cytometry; format: functional, cell-based

| SMILES | inhibition [1] | inhibition [2] | IC50 [3] [nM] | pKR+ [4] | Activity [5] [%] | Activity [6] [%] | IC50 [7] [nM] | Activity [8] [%] | IC50 [9] [nM] | also measured |
| --- | --- | --- | --- | --- | --- | --- | --- | --- | --- | --- |
| CCCn1c2cccc3oc4cccc5c4[c+](c32)c2c1cccc2n5CCC | Active | Active | 77.5 | 19.4 | 13.6 | 2.4 | 106 to 111 | 1.3 | 21 |  |
| CCCCn1c2cccc3c2[c+]2c4c1cccc4n(CCCC)c1cccc(c12)n3CCCC.F[B-](F)(F)F |  | Active |  | 23.7 |  |  |  |  |  |  |
| CCCn1c2cccc3oc4cccc5oc6cccc1c6[c+](c45)c32 | Active | Active | 87.5 | 14.5 | 12.9 | 27.8 | 256 to 321 | 30.6 | 38 | Kb [10]: 8.1 ×10⁶ /M |
| c1cc2[nH]c3cccc4oc5cccc6oc(c1)c2[c+](c34)c65 |  |  |  |  |  |  |  |  |  | inhibition at 10 µM [1]: 12 to 25%; inhibition at 10 µM [2]: 12 to 25%; pKa [11]: 5.7 |
| CC[C@@]1(O)C(=O)OCc2c1cc1n(c2=O)Cc2cc3ccccc3nc2-1 [CAMPTOTHECIN] |  |  | 28.4 |  | 73.6 |  | 8.5 |  |  | Activity [12]: Active |
| c1cc2oc3cccc4oc5cccc6oc(c1)c2[c+](c34)c65 |  |  | 448 | 9.1 | 8.8 | 43.6 | 708 | 57.5 | > 1000 | viability at 10 µM [13]: < 1%; Activity [14]: inactive; Kb [15]: 4.1 ×10⁴ /M; Tm [16]: 57.3 °C; Activity [17]: Active; Kb [18]: 4.1 ×10⁴ /M; viability at 10 µM [19]: < 1%; Activity [20]: Active |

Source: ChEMBL document CHEMBL4373677, “The cytotoxic potential of cationic triangulenes against tumour cells” (Medchemcomm, 2019)
